Screens deposited in PubChem BioAssay by several laboratories.
A selection: hits, their analogues and other compounds. The true share with any hit is near 3.8%.
GPR7 antag = blocks human GPR7 receptor signaling | P48145 | GPR7-expressing cells, fluorescence antagonist assay | inhibition, % at 4.4 µM | 290,000 tested, 1.1% active | AID 1861; in the data active = inhibition above about 16%, passing the limit was not always enough;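 note: cells stimulated with the agonist NPW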
CHO parental Ca = counter-screen for OX1R antagonists: effect in parental CHO cells | parental CHO-K1, ATP-induced calcium, Fluo-8 fluorescence | inhibition, % at 5.6 µM | 330,000 tested, 0.63% active | AID 463079;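 active = inhibition above that plate's mean sample inhibition plus 3 SD, cut at about 26% in these data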
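Material: Parental CHO cells | Reagent: ATP | Compound dosing: Single nominal dose of 5.6 µM per compound | Detection: Intracellular calcium via Fluo-8 no-wash fluorescent dye | Read-out: % inhibition of ATP-induced calcium mobilization | Benchmarks: Low control ATP plus DMSO, high control DMSO only | Replicates: Singlicate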
MPTP block = inhibitors of mitochondrial permeability transition pore; 360,000 tested, 1.4% active; inhibition, % at 10 µM; AID 602449; isolated mouse mitochondria, Ca2+ swelling absorbance, 30 min;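 active = inhibition of 50% or more, scaled per plate between neutral and stimulator controls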
OX1R antag-1 = OX1R (human) antagonism. OX1R-expressing cells, FRET antagonist read-out. inhibition, % at 6.6 µM. 330,000 tested, 1.8% active; in the data active = inhibition mostly above about 38%, no sharp cut-off; inactive = mostly below about 40%
Target sequence (O43613 whole entry, looked up): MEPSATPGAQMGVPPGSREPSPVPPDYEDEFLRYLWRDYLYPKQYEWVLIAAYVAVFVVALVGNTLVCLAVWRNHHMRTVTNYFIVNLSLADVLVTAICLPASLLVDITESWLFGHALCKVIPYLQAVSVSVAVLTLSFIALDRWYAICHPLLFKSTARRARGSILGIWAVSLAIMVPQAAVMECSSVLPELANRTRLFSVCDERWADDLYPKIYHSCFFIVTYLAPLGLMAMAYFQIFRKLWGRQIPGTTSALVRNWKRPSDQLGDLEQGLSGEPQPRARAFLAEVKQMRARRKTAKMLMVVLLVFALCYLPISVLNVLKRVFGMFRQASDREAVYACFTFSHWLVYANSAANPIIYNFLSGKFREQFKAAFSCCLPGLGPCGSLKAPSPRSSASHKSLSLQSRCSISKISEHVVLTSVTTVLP
OX1R antag-2 = antagonists of human orexin 1 receptor; O43613; CHO/OX1R cells, Fluo-8 calcium fluorescence, orexin A; inhibition, % at 5 µM; 330,000 tested, 0.43% active;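 active = inhibition above its plate's threshold, mean inhibition of all tested compounds on the plate plus 3 SD, cut at about 37% in these data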
GPR7 antag cf = human GPR7 antagonism, confirmation assay. inhibition, % at 4.4 µM. 2,400 tested, 52% active. GPR7-expressing cells, calcium fluorescence antagonist mode. shares compounds with GPR7 antag; in the data active = inhibition above about 24%;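 note: stimulated with the GPR7 agonist NPW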
MCHR1 antag = MCHR1 (human) antagonism in GPR7 counter-screen. shares compounds with GPR7 antag. MCHR1-expressing cells, fluorescence antagonist assay. inhibition, % at 4.4 µM. 2,400 tested, 62% active. AID 2148; in the data active = inhibition above about 22%
A number is an active result; 0 = inactive; - = no result given.

SMILES	GPR7 antag	CHO parental Ca	MPTP block	OX1R antag-1	OX1R antag-2	GPR7 antag cf	MCHR1 antag
Cc1cc(=O)[nH]c(N/N=C/c2ccc(OC(=O)c3ccco3)cc2)n1	0	0	0	0	0	-	-
Cc1ncc([N+](=O)[O-])n1CCOC(=O)C12CC3CC(CC(C3)C1)C2	0	0	0	0	0	-	-
Cc1ccc(-c2csc(NC(=O)c3ccc(Br)cc3)c2C(=O)O)cc1	40.0	0	0	0	0	62.3	45.8
Cc1ccc(NC(=S)NNS(=O)(=O)c2ccc3ccccc3c2)cc1Cl	0	0	0	0	0	-	-
CSc1ccccc1OCc1cc(C(=O)N2CCC(Oc3cccnc3)CC2)no1	28.2	0	0	0	0	0	47.5
CCn1c(O)c(N=NC(=O)CNC(=O)c2ccco2)c2ccccc21	0	0	0	0	0	-	-
Cc1sc(NC(=O)c2ccc(Br)s2)c(C(N)=O)c1C	0	0	0	0	0	-	-
COc1cc(NC(=O)c2ccno2)cc(C(=O)Nc2cccc(C(F)(F)F)c2)c1	-	0	0	0	0	-	-
Cc1ccc(N2CC(C(=O)N3CCCCC3)CC2=O)cc1C (configuration not stated)	0	0	0	0	0	-	-
CCOc1ccccc1NC(=O)CNS(=O)(=O)c1ccc2nc(C)sc2c1	0	0	0	0	0	-	-
CCCC(=O)NC(=S)Nc1ccc(S(=O)(=O)Nc2ccc(OCC)cc2)cc1	29.3	0	0	0	0	53.4	66.9
C(=C\c1ccccc1)/CSc1nnc(-c2cnccn2)n1Cc1ccco1	20.9	0	0	0	0	24.5	38.8
COC(=O)c1c(NC(C)=O)csc1C	0	0	0	0	0	-	-
CCn1c(SCC(=O)Nc2cccc(NC(C)=O)c2)nnc1-c1ccco1	0	0	0	0	0	-	-
COc1ccc(-n2c(C)cc(C(=O)COc3ccc(-n4cnnn4)cc3)c2C)cc1	28.5	0	0	0	0	0	23.7
Cn1cc(C(=O)c2cccc(Cl)c2)cc1/C=N\O	22.0	0	0	0	0	0	0
COc1cccc(C(=O)N2CCN(Cc3nc(CC4CC4)no3)CC2)c1	0	0	0	0	0	-	-
CCN1CCN(c2nc(N)c([N+](=O)[O-])c(Nc3ccc(C)cc3)n2)CC1	0	0	0	0	0	-	-
O=C(CSc1nccn1-c1ccccc1)Nc1ccc2c(c1)OCO2	28.1	0	0	0	0	26.1	23.6
COCCNC(=O)CN(c1cc(Cl)ccc1OC)S(=O)(=O)c1ccc(C)c([N+](=O)[O-])c1	0	0	0	0	0	-	-
C/C(CC(=O)Nc1cccc2c1CCCC2)=N\NC(=O)c1ccccc1N	24.5	0	0	0	0	0	0
O=C(CCCCCn1c(=S)[nH]c2ccc(Br)cc2c1=O)NCC1CCCO1 (configuration not stated)	0	0	0	0	0	-	-
Cc1cc(O)c(C(C)C)cc1C1(c2cc(C(C)C)c(O)cc2C)OC(=O)c2ccccc21	0	0	0	0	0	0	0
CCCCNCCCOc1cccc(Cl)c1Cl	35	0	0	0	0	0	0
COc1ccccc1CNC(=O)c1csc(Cc2ccc(Cl)cc2)n1	29.3	0	0	0	0	0	44.7
SMILES	GPR7 antag	CHO parental Ca	MPTP block	OX1R antag-1	OX1R antag-2	GPR7 antag cf	MCHR1 antag
Nc1nc(NC(=O)c2cccnc2)nn1-c1ccccc1	0	0	0	0	0	-	-
O=C(COc1ccc2c(-c3ccccc3)cc(=O)oc2c1)NCCN1CCOCC1	0	0	0	0	0	-	-
O=C(N/N=C/c1cc(Br)cc(Br)c1O)c1ccncc1	0	0	-	0	0	-	-
CCCCC(O)(CCCC)C(=O)NN(C(=O)OC)c1ccc(C)cc1	23.3	0	0	0	0	0	0
Cc1cc2c(cc(C(=O)OCC(=O)NCc3ccco3)n2C)s1	28.6	0	0	0	0	0	22.0
Cc1ccc(CN(c2ccc(C(=O)N3CCc4ccccc4C3)cc2)S(C)(=O)=O)cc1	33.3	0	0	0	0	31.6	47.4
CN(C)/C=C/C(=O)c1cc(N2CCOCC2)ccc1[N+](=O)[O-]	0	0	0	0	0	-	-
CCCC(C)C(=O)Nc1ncc(S(=O)(=O)c2ccc([N+](=O)[O-])cc2)s1 (configuration not stated)	65	0	0	0	0	70	87
O=C(c1ccccc1F)N1CCN(c2cccc(C(F)(F)F)c2)CC1	22.7	0	0	0	0	0	0
COc1ccc2[nH]c3c(=O)n(Cc4ccc(C(=O)N5CCCC5)cc4)c(=S)[nH]c3c2c1	0	0	0	0	0	-	-
Cc1noc(/C=C/N(C)C)c1S(=O)(=O)N1CCCC(C(=O)N2CCCCC2)C1 (configuration not stated)	27	0	0	0	0	0	0
CCN(CC)C(=O)CSc1nc2c(sc(=S)n2-c2ccc(C)cc2C)c(=O)[nH]1	0	0	0	0	0	-	-
Nc1c(C(=O)Nc2ccc3c(c2)OCCO3)nnn1Cc1ccc(Cl)cc1	-	0	0	0	0	-	-
COCCNc1nc(NCCOC)c2sc(-c3ccccc3)cc2n1	-	-	0	-	-	-	-
Cc1cc(-c2onc(C)c2C(=O)Nc2ccc(C(F)(F)F)cc2)no1	0	0	0	0	0	-	-
c1ccc(CCc2nn3c(Cn4cnc5ccccc54)nnc3s2)cc1	22.6	0	0	0	0	0	27.9
Cc1ccc(C(=O)NCC(=O)OCc2c(F)cccc2Cl)s1	-	0	0	0	0	-	-
CN(c1ccc(C(=O)N2CCN(Cc3ccccc3)CC2)cc1)S(=O)(=O)c1ccc(Cl)cc1	31.8	0	0	0	0	0	33.2
Cc1occc1C(=O)Nc1cccc(C(=O)O)c1	26	0	0	0	0	0	0
Cc1ccc(NC(=S)NCc2ccc(Cl)cc2)c(C)c1	30.9	0	0	0	0	24.2	0
CC(C)Cc1ccc(-c2ccc3nccn3c2)cc1	-	-	0	-	-	-	-
CCCC(C)C(=O)OCC(=O)Nc1ccc(Br)cc1 (configuration not stated)	0	0	-	0	0	-	-
CN(C)S(=O)(=O)Oc1ccsc1C(=O)Nc1ccc(Cl)c(Cl)c1	27.8	0	0	0	0	0	58.1
c1ccc(COc2ccc(Nc3ncnc4nc[nH]c34)cc2)cc1	33.8	0	0	0	0	0	22.5
CCOC(=O)c1[nH]c(CN2CCN(c3ccc(OC)cc3)CC2)c(C(=O)OCC)c1C	25	0	0	0	0	0	39
Cc1nn(C)c(C)c1N1C(=O)c2cccc3c(N)ccc(c23)C1=O	22	51	0	0	62	26	38
